Laboratory results published in ChEMBL document CHEMBL1152919, “Chloro-oxime derivatives as novel small molecule chaperone amplifiers” (Bioorg Med Chem Lett, 2009).
Values joined by “and” are separate entries in the source; they are usually repeats but may differ in a detail not shown here. Identical values can stand only once. Active and inactive are the calls of the source. The calls are words filed in the database; no cut-off is given here.

What was measured:
[1] = Cytotoxicity against human SK-N-SH cells by MTS assay; assay type: cell-based
In short: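 SK-N-SH cells, 14,000/well, seeded in DMEM with 10% FBS 18 h before compound (1:200 dilution; final 0.3–80 µM). MTS read-out; % inhibition = (MTS DMSO − MTS compound)/MTS DMSO ×100; CC50 by nonlinear regression; average SD across runs 14%.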

[2] = biological target: T1, Heat shock factor protein 1 (Homo sapiens) (UniProt Q00613); test: Transcriptional activation of HSF1 in heat shock stress-induced human HeLa cells assessed as granule formation treated 1 hr before heat shock challenge measured after 2 hrs by immunocytochemical staining; assay type: cell-based
T1 sequence (whole entry): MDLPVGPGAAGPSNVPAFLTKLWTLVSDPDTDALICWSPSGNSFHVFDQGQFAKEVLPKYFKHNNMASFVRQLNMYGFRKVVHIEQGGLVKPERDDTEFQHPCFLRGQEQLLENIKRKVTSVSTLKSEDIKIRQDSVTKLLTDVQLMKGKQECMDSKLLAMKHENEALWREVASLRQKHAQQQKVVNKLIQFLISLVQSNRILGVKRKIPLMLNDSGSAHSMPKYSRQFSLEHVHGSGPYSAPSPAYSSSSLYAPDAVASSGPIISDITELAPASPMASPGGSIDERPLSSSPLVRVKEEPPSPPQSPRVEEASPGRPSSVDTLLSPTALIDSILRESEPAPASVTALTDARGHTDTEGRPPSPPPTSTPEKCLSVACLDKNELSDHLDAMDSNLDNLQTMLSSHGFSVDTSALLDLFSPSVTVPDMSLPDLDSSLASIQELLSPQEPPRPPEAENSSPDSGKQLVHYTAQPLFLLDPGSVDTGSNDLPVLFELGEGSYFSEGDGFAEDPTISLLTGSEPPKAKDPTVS
In short: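 HeLa cells given compound 1 h, then heat shock at 41 °C for 2 h without recovery; HSF1 immunocytochemical staining, quantified by high-content imaging. Range 0.3–80 µM, twofold dilution, 200-fold overall.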

[3] = biological target: T1, Heat shock factor protein 1 (Homo sapiens); test: Transcriptional activation of HSF1 in human HeLa cells assessed as granule formation treated for 3 hrs at 37 degC without heat shock by immunocytochemical staining
SK-N-SH [4] = test: Cytoprotective activity against 26S proteasome inhibitor MG132-induced stress in human SK-N-SH cells assessed as cell viability treated 1 hr before MG132 challenge measured after 24 hrs; assay type: functional, cell-based
In short: (§1)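 SK-N-SH cells, 12,500/well, exposed to compound 1 h ahead of MG-132 (5 µM final), then 24 h. Viability by ATPlite-1step luminescence; increased ATP% = (RLU compound − RLU DMSO)/RLU DMSO ×100, with DMSO as negative control. Tested 0.3–80 µM in twofold steps; EC50 from nonlinear regression curve fit; max cytoprotection >60% scored active.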

[5] = Cytotoxicity against human HeLa cells by MTS assay; assay type: cell-based
PC-12 = test: Cytoprotective activity against tunicamycin-induced endoplasmic reticulum stress in rat PC12 cells assessed as viability after 43 hrs relative to control; assay type: functional
In short: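 PC12 cells, 5000/well, differentiated with NGF (50 ng/ml final) for 5–7 days until neurites appear. Compound (1:20 dilution) given together with tunicamycin (750 ng/mL final) for 43 h at 37 °C. Viability by ATPlite; ATP increase expressed against the DMSO plus tunicamycin control.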

[6] = biological target: T2, Heat shock factor protein 1 (Homo sapiens, UniProt Q00613); test: Transcriptional activation of HSF1 in heat shock stress-induced human HeLa cells assessed as granule formation at 80 uM treated 1 hr before heat shock challenge measured after 2 hrs by immunocytochemical staining; assay type: cell-based
T2 sequence (Q00613 whole entry): T1 sequence (whole entry)

HeLa [7] = test: Cytotoxicity against human HeLa cells at 80 uM by MTS assay; assay type: cell-based
SK-N-SH [8] = test: Decrease in human SK-N-SH cells proliferation upto 20 uM by Click-iT assay; assay type: functional, cell-based
In short: (§2)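 Click-iT cell proliferation assay, run on HeLa and SK-N-SH cells across 0–20 µM compound.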

HeLa [9] = test: Stimulation of human HeLa cells proliferation upto 20 uM by Click-iT assay; assay type: functional, cell-based; in short: as §2
HeLa [10] = test: Increase in HSP70 expression in heat shock stress-induced human HeLa cells assessed as granule formation after 2 hrs of recovery time by immunocytochemical staining; assay type: functional, cell-based
In short: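 HeLa cells heat-shocked at 41 °C; HSP70 immunocytochemical staining 2 h after heat shock; automated image acquisition, quantifying HSP70 granule count and total granule area.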

SK-N-SH [11] = test: Cytoprotective activity against MG132-induced stress in human SK-N-SH cells assessed as survivality treated 1 hr before MG132 challenge measured after 24 hrs relative to control; assay type: functional; in short: as §1
[12] = Homo sapiens, SK-N-SH, read-out: EC50

Structure (SMILES) | Activity [3] | EC50 (SK-N-SH [4]; [12]) [µM] | CC50 [1] [µM] | CC50 [5] [µM] | other results
CC(C)(C)NCC(O)CO/N=C(\Cl)c1nc2ccccc2o1 (stereo not drawn) | inactive | – | 24.7 | 55.4 | Activity [2]: inactive; EC50 (SK-N-SH [4]; sk-n-sh): Not Active
OC(CO/N=C/c1nc2ccccc2o1)CN1CCCCC1 (stereo not drawn) | – | – | > 80 | > 80 | EC50 (SK-N-SH [4]; sk-n-sh): Not Active
CC(C)N(CC(O)CO/N=C(\Cl)c1nc2ccccc2o1)C(C)C (stereo not drawn) | inactive | 14.7 | 30.8 | 45 | Activity (PC-12): >150% and 300%
CO/C(=N\OCC(O)CN1CCCCC1)c1nc2ccccc2o1 (stereo not drawn) | – | – | > 80 | > 80 | EC50 (SK-N-SH [4]; sk-n-sh): Not Active
CCC(C)N(CC(O)CO/N=C(\Cl)c1nc2ccccc2o1)C(C)CC (stereo not drawn) | inactive | 20.9 | 54.2 | – | Activity [6]: 62% and 25%; Activity [2]: inactive
C/C(=N\OCC(O)CN1CCCCC1)c1nc2ccccc2o1 (stereo not drawn) | – | – | > 80 | > 80 | EC50 (SK-N-SH [4]; sk-n-sh): Not Active
OC(CO/N=C(\Cl)c1cc2ccccc2o1)CN1CCCCC1 (stereo not drawn) | – | – | > 80 | > 80 | EC50 (SK-N-SH [4]; sk-n-sh): Not Active
CCCCN(CCCC)CC(O)CO/N=C(\Cl)c1nc2ccccc2o1 (stereo not drawn) | inactive | 22.3 | 41 | > 80 | –
CCCN(CCC)CC(O)CO/N=C(\Cl)c1nc2ccccc2o1 (stereo not drawn) | inactive | 10.2 | 46.4 | – | –
CC(C)N(CCO)CC(O)CO/N=C(\Cl)c1nc2ccccc2o1 (stereo not drawn) | inactive | 8.2 | 30.6 | 50.2 | –
OC(CO/N=C(\Cl)c1nc2ccccc2s1)CN1CCCC1 (stereo not drawn) | inactive | – | 31.1 | 60.1 | EC50 (SK-N-SH [4]; sk-n-sh): Not Active
CCCN(CC(O)CO/N=C(\Cl)c1nc2ccccc2o1)C(C)C (stereo not drawn) | inactive | 8.9 | 50.4 | 57.6 | Activity (SK-N-SH [8]): Active; Activity (HeLa [9]): inactive
CC(C)N(CCCF)CC(O)CO/N=C(\Cl)c1nc2ccccc2o1 (stereo not drawn) | inactive | 10.1 | 46 | 33.8 | –
CC(C)N(CC(O)CO/N=C(\Cl)c1nc2ccccc2o1)CC1CC1 (stereo not drawn) | inactive | 6.3 | 32.7 | 24.4 | –
CCCN(CC)CC(O)CO/N=C(\Cl)c1nc2ccccc2o1 (stereo not drawn) | inactive | 12.4 | 42.1 | 40.7 | –
CC1CCCC(C)N1CC(O)CO/N=C(\Cl)c1nc2ccccc2o1 (stereo not drawn) | inactive | 11.1 | 36.2 | 78.9 | –
OC(CO/N=C(\Cl)c1cc2ccccc2s1)CN1CCCCC1 (stereo not drawn) | – | – | 67.7 | > 80 | EC50 (SK-N-SH [4]; sk-n-sh): Not Active
CS(=O)(=O)NCC(O)CO/N=C(\Cl)c1nc2ccccc2o1 (stereo not drawn) | – | 39.3 | > 80 | 48.5 | –
CC(=O)NCC(O)CO/N=C(\Cl)c1nc2ccccc2o1 (stereo not drawn) | – | 41.9 | > 80 | > 80 | –
CN(C)S(=O)(=O)c1ccc2nc(/C(Cl)=N/OCC(O)CN3CCCCC3)oc2c1 (stereo not drawn) | inactive | 7.9 | 42.4 | 45.1 | –
CC1CC(C)CN(CC(O)CO/N=C(\Cl)c2nc3ccccc3o2)C1 (stereo not drawn) | inactive | 9.3 | 34 | 55.3 | –
CCN(CC)CC(O)CO/N=C(\Cl)c1nc2ccccc2o1 (stereo not drawn) | inactive | 10.2 | 36.2 | – | –
O=C(NOCC(O)CN1CCCCC1)c1nc2ccccc2o1 (stereo not drawn) | – | – | > 80 | > 80 | EC50 (SK-N-SH [4]; sk-n-sh): Not Active
OC(CO/N=C(/c1nc2ccccc2o1)C(F)(F)F)CN1CCCCC1 (stereo not drawn) | – | – | > 80 | > 80 | EC50 (SK-N-SH [4]; sk-n-sh): Not Active
CC(C)N(CC(O)CO/N=C(\Cl)c1nc2ccccc2o1)C(C)(C)C (stereo not drawn) | inactive | 9.9 | 40.3 | 30.8 | –

Second part, led by results:

Activity [3] | EC50 (SK-N-SH [4]; [12]) [µM] | Structure (SMILES) | CC50 [1] [µM] | CC50 [5] [µM] | other results
inactive | 5.2 | OC(CO/N=C(\Cl)c1nc2c(ccc3ccccc32)o1)CN1CCCCC1 (stereo not drawn) | 17.4 | 18.9 | –
– | 58.7 | Cl/C(=N\OCCCN1CCCCC1)c1nc2ccccc2o1 | > 80 | > 80 | –
inactive | 6.3 | OC(CO/N=C(\Cl)c1nc2cc(Cl)ccc2o1)CN1CCCCC1 (stereo not drawn) | 23.2 | 31.4 | –
inactive | 12 | OC(CO/N=C(\Cl)c1nc2cc(F)ccc2o1)CN1CCCCC1 (stereo not drawn) | 62.4 | > 80 | –
inactive | 18.8 | OC(CO/N=C(\Cl)c1nc2ccccc2o1)CN1CCC(F)CC1 (stereo not drawn) | 52.6 | – | Activity [6]: 63%; Inhibition (HeLa [7]): 35%
– | 61.7 | OC(CO/N=C(\Cl)c1nc2ccccc2o1)CN1CCOCC1 (stereo not drawn) | > 80 | > 80 | –
inactive | 6.1 | Cc1ccc2nc(/C(Cl)=N/OCC(O)CN3CCCCC3)oc2c1 (stereo not drawn) | 28 | 18.8 | –
inactive | 9.5 | Cc1ccc2oc(/C(Cl)=N/OCC(O)CN3CCCCC3)nc2c1 (stereo not drawn) | 34.6 | – | –
inactive | 3.8 | OC(CO/N=C(\Cl)c1nc2cccc(F)c2o1)CN1CCCCC1 (stereo not drawn) | 16.9 | 19.3 | –
inactive | 43.6 | O=C(NCC(O)CO/N=C(\Cl)c1nc2ccccc2o1)N1CCCCC1 (stereo not drawn) | 59.6 | 46.9 | Activity [6]: 28%; Activity [2]: inactive
inactive | 11 | OC(CO/N=C(\Cl)c1nc2ccc(F)cc2o1)CN1CCCCC1 (stereo not drawn) | 37.3 | > 80 | –
inactive | 9 | OC(CO/N=C(\Cl)c1nc2ccc(Cl)cc2o1)CN1CCCCC1 (stereo not drawn) | 20 | 44.2 | –
inactive | 20 | OC(CO/N=C(\Cl)c1nc2ccccc2o1)CN1CCCC(F)C1 (stereo not drawn) | 49.8 | 52.7 | –
inactive | 13.5 | OC(CO/N=C(\Cl)c1nc2ccccc2s1)CN1CCCCC1 (stereo not drawn) | 26.5 | 49.1 | –
inactive | 5.9 | CCS(=O)(=O)c1ccc2oc(/C(Cl)=N/OCC(O)CN3CCCCC3)nc2c1 (stereo not drawn) | 44.2 | 41.4 | –
– | 15.7 | OC(CO/N=C(\Cl)c1nc2ccccc2o1)CN1CCCCC1 (stereo not drawn) | 26 | 41.7 | Activity (SK-N-SH [8]): Active; Activity (HeLa [10]): 51%; EC50 (HeLa [10]; Homo sapiens, HeLa, 2 h): 32.9 µM; Activity [2]: 58%; Activity (PC-12): >200%; Activity (SK-N-SH [11]): 90.6%; Activity (HeLa [9]): inactive
inactive | 6.9 | OC(CO/N=C(\Cl)c1nc2c(F)cccc2o1)CN1CCCCC1 (stereo not drawn) | 20.3 | 40.2 | –
inactive | 26.4 | OC(CO/N=C(\Cl)c1nc2ccccc2o1)CN1CCC(F)(F)CC1 (stereo not drawn) | > 80 | > 80 | Activity [6]: 49%
